Results as given in ChEMBL document CHEMBL4411269, “Required Immunoproteasome Subunit Inhibition Profile for Anti-Inflammatory Efficacy and Clinical Candidate KZR-616 ((2 S,3 R)- N-(( S)-3-(Cyclopent-1-en-1-yl)-1-(( R)-2-methyloxiran-2-yl)-1-oxopropan-2-yl)-3-hydroxy-3-(4-methoxyphenyl)-2-(( S)-2-(2-morpholinoacetamido)propanamido)propenamide)” (J Med Chem, 2018).
In brackets after ≈: the same amount, converted by molar mass. Activity calls are given as the source filed them. The calls are words filed in the database; no cut-off is given here.

Assays:
[1] = biological target: T1, Proteasome subunit beta type-8 (Homo sapiens, UniProt P28062); assay: Inhibition of LMP7 in human MOLT4 cells by ELISA; type: cell-based
T1 sequence (P28062 whole entry): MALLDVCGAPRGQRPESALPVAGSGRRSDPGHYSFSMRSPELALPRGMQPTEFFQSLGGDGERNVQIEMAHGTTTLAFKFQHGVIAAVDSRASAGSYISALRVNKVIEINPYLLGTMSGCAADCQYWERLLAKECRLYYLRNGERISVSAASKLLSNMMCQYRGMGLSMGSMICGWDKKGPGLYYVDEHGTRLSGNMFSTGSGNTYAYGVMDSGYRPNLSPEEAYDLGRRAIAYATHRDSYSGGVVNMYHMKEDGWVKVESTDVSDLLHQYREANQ

[2] = biological target: T2, Proteasome subunit beta type-5 (Mus musculus, UniProt O55234); assay: Inhibition of 20S proteosome beta 5 in mouse A20 cells by ELISA; type: cell-based
T2 sequence (O55234 whole entry): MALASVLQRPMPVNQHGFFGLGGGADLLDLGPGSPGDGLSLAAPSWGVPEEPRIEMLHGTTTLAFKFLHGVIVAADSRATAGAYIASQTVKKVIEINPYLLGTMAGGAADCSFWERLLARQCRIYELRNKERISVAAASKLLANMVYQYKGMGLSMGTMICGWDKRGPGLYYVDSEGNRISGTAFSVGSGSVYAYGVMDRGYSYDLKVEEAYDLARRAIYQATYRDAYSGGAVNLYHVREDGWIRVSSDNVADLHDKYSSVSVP

[3] = biological target: T3, Proteasome subunit beta type-8 (Mus musculus, UniProt P28063); assay: Inhibition of LMP7 in mouse A20 cells by ELISA; type: cell-based
T3 sequence (P28063 whole entry): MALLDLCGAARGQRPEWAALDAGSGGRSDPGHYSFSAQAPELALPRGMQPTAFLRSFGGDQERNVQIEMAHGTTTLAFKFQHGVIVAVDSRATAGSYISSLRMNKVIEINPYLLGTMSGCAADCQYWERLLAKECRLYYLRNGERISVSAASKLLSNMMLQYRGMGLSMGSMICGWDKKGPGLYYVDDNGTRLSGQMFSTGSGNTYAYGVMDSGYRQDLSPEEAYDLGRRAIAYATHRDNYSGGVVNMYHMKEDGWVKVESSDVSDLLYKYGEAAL
Procedure, shortened: (§1)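 Mouse A20 B-cell lymphoma cell lysate (1 mg/mL, hypotonic 20 mM Tris pH 8, 5 mM EDTA) treated with serially diluted compound for 1 h at 25 °C. Then 5 μM biotinylated active-site probe for 2 h at 25 °C, guanidine denaturation and streptavidin bead capture. Subunit-specific antibody and HRP chemiluminescence, signal normalized to protein, IC50 from percent activity versus DMSO controls.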

[4] = biological target: T4, Proteasome Macropain subunit MB1 (Homo sapiens, UniProt P28074); assay: Inhibition of 20S proteosome beta 5 in human MOLT4 cells by ELISA; type: cell-based
T4 sequence (P28074 whole entry): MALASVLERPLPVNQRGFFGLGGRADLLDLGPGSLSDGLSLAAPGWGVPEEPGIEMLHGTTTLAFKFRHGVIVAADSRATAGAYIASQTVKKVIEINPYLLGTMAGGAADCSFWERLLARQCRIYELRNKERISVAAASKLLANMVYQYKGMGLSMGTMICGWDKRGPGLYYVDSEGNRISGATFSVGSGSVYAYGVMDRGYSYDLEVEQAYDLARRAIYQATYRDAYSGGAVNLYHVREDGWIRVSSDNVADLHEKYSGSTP

[5] = Solubility of the compound in phosphate buffer at pH 7.2 at 10 mg/ml after 24 hrs by HPLC-UV method; type: physicochemical
Procedure, shortened: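 Compound shaken at a target 10 mg/mL in 50 mM potassium phosphate buffer for 24 h at 25 °C, then centrifuged at 15 000 rpm for 15 min. Supernatant diluted 100-fold in DMSO and quantified by HPLC-UV (220/254/280 nm) against a three-level DMSO standard curve, in duplicate.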

[6] = biological target: T5, Proteasome subunit beta type-9 (Homo sapiens, UniProt P28065); assay: Inhibition of LMP2 in human MOLT4 cells by ELISA; type: cell-based
T5 sequence (P28065 whole entry): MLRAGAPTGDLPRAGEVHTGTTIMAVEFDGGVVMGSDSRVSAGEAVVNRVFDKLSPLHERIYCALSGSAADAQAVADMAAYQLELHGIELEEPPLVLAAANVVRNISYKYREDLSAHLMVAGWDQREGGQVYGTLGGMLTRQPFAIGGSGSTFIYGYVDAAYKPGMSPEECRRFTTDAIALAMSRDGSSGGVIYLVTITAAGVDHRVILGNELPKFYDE

[7] = biological target: T6, Proteasome subunit beta type-10 (Homo sapiens, UniProt P40306); assay: Inhibition of MECL1 in human MOLT4 cells by ELISA; type: cell-based
T6 sequence (P40306 whole entry): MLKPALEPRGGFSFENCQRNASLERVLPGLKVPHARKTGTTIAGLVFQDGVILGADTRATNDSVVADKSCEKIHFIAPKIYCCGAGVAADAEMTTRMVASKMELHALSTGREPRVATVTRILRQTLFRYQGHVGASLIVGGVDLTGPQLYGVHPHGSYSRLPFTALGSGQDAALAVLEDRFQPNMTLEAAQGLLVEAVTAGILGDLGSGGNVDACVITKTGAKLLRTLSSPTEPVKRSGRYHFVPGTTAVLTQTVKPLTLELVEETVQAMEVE

[8] = biological target: T7, Proteasome subunit beta type-9 (Mus musculus, UniProt P28076); assay: Inhibition of LMP2 in mouse A20 cells by ELISA; type: cell-based; procedure, shortened: as §1
T7 sequence (P28076 whole entry): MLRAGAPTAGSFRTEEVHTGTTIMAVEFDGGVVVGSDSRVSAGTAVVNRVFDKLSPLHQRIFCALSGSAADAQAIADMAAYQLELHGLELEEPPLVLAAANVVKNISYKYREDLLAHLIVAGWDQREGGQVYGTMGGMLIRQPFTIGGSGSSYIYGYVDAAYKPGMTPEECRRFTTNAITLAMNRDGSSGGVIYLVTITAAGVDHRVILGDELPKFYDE

[9] = biological target: Proteasome subunit beta type-2 (Mus musculus, UniProt Q9R1P3); assay: Inhibition of 20S proteosome beta 2 in mouse A20 cells by ELISA; type: cell-based
Sequence of Proteasome subunit beta type-2 (Q9R1P3 whole entry): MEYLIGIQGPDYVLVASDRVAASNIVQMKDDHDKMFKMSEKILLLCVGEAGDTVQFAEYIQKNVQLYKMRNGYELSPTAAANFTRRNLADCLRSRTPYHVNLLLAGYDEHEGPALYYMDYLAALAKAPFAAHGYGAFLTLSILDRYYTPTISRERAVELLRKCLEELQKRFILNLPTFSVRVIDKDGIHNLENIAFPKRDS

[10] = biological target: T8, Proteasome subunit beta type-10 (Mus musculus, UniProt O35955); assay: Inhibition of MECL1 in mouse A20 cells by ELISA; type: cell-based; procedure, shortened: as §1
T8 sequence (O35955 whole entry): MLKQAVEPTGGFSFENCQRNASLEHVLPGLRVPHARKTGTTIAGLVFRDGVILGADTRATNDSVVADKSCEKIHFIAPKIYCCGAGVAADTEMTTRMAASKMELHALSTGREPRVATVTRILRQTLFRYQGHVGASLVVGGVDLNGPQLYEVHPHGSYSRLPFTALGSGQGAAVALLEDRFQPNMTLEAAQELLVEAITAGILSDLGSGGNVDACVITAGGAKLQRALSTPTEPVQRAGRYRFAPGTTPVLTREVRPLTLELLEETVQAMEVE

[11] = system: PBMC; assay: Antiinflammatory activity in human PBMC assessed as reduction in LPS-stimulated p40 subunit of […] expression at 250 nM preincubated for 1 hr followed by LPS stimulation measured after 24 hrs by ELISA; type: functional, cell-based
Procedure, shortened: (§2)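 Cryopreserved healthy-donor PBMC in RPMI 1640 with 5% heat-inactivated FBS, 250 000 cells/well. Compound (0.1% DMSO final) for 1 h at 37 °C, 5% CO2, then 4 washes with medium. Stimulated with 1 μg/mL LPS for 24 h; supernatant TNFα, IL-6 and IL-12/23p40 by electrochemiluminescent immunoassay. Mean level relative to DMSO controls, n = 6.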

[12] = biological target: T9, Proteasome subunit beta type-9 (Homo sapiens) (UniProt P28065); assay: Inhibition of LMP2 in human PBMC at 250 nM by ELISA
T9 sequence (whole entry): T5 sequence (P28065 whole entry)
Procedure, shortened: (§3)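 Cryopreserved healthy-donor human PBMC in RPMI 1640 with 5% heat-inactivated FBS, exposed to compound (0.1% DMSO final) for 1 h at 37 °C, 5% CO2, then washed. Subunit-specific active-site occupancy read by ProCISE: biotinylated active-site probe binding, denaturation, streptavidin capture, subunit-specific antibody and HRP chemiluminescence. Signal normalized to protein and expressed relative to DMSO controls.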

[13] = system: PBMC; assay: Antiinflammatory activity in human PBMC assessed as reduction in anti-CD3/CD28 antibody-stimulated IFN-gamma expression at 250 nM preincubated for 1 hr followed by anti-CD3/CD28 antibody stimulation measured after 24 hrs by ELISA; type: functional, cell-based
Procedure, shortened: (§4)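 Healthy-donor PBMC, thawed from cryopreservation, 250 000 cells/well in RPMI 1640/5% FBS. Pretreated 1 h at 37 °C with compound alone or combined (0.1% DMSO final), washed 4 times, then stimulated 24 h with anti-CD3 and anti-CD28 antibodies. TNFα and IFNγ in supernatants by electrochemiluminescent ELISA; expressed relative to DMSO-treated controls (n = 6).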

[14] = system: PBMC; assay: Antiinflammatory activity in human PBMC assessed as reduction in LPS-stimulated TNF-alpha expression at 250 nM preincubated for 1 hr followed by LPS stimulation measured after 24 hrs by ELISA; type: functional, cell-based; procedure, shortened: as §2
[15] = system: PBMC; assay: Antiinflammatory activity in human PBMC assessed as reduction in anti-CD3/CD28 antibody-stimulated TNF-alpha expression at 250 nM preincubated for 1 hr followed by anti-CD3/CD28 antibody stimulation measured after 24 hrs by ELISA; type: functional, cell-based; procedure, shortened: as §4
[16] = biological target: T10, Proteasome subunit beta type-8 (Homo sapiens) (UniProt P28062); assay: Inhibition of LMP7 in human PBMC at 250 nM by ELISA; procedure, shortened: as §3
T10 sequence (whole entry): T1 sequence (P28062 whole entry)

[17] = system: PBMC; assay: Antiinflammatory activity in human PBMC assessed as reduction in LPS-stimulated IL-6 expression at 250 nM preincubated for 1 hr followed by LPS stimulation measured after 24 hrs by ELISA; type: functional, cell-based; procedure, shortened: as §2

Structure (SMILES)	IC50 [1] [nM]	IC50 [2] [nM]	IC50 [3] [nM]	IC50 [4] [nM]	solubility at 24 h [5] [µg/mL]	IC50 [6] [nM]	IC50 [7] [nM]	IC50 [8] [nM]	IC50 [9] [nM]	IC50 [10] [nM]	inhibition [11]	inhibition [12]	Activity [13]	Activity [14]	Activity [15]	inhibition [16]	Activity [17]
COc1ccc(C[C@H](NC(=O)[C@@H](C)NC(=O)C2=C(C)c3ccccc3C2)C(=O)N[C@@H](Cc2ccccc2)C(=O)[C@@]2(C)CO2)cc1	76	2340	764	3620	1.4 (≈ 2.3 µM)	–	–	–	–	–	–	–	–	–	–	–	–
COc1ccc(C[C@H](NC(=O)[C@H](C)NC(=O)CN2CCOCC2)C(=O)N[C@@H](CC2=CCCC2)C(=O)[C@@]2(C)CO2)cc1	–	694	110	–	2730 (≈ 4790 µM)	223	–	–	–	–	–	–	–	–	–	–	–
CC(C)C[C@H](NC(=O)CN1CCCCCC1)C(=O)N[C@@H](Cc1ccccc1)C(=O)N[C@@H](Cc1ccccc1)C(=O)[C@@]1(C)CO1	49	38	56	39	–	415	97	415	141	159	–	–	–	–	–	–	–
COc1ccc(C[C@H](NC(=O)[C@H](C)NC(=O)CN2CCOCC2)C(=O)N[C@@H](Cc2ccccc2)C(=O)[C@@]2(C)CO2)cc1	–	401	98	–	< 0.5	–	–	328	–	699	Active	Active	Active	Active	Active	Active	Active
COc1ccc(C[C@H](NC(=O)[C@@H](C)NC(=O)C2CCCCC2)C(=O)N[C@@H](Cc2ccccc2)C(=O)[C@@]2(C)CO2)cc1	–	118	141	–	12.1 (≈ 21.5 µM)	–	–	–	–	–	–	–	–	–	–	–	–
